According to ChEMBL document CHEMBL5620424, “Design, synthesis and evaluation of novel 2-phenyl-3-(1H-pyrazol-4-yl)pyridine positive allosteric modulators for the M4 mAChR” (Eur J Med Chem, 2023):
Activity calls are given as the source filed them. The rule behind the calls is not given here.

How the values were obtained:
[1] = biological target: T1, Muscarinic acetylcholine receptor M2 (Homo sapiens) (UniProt P08172); assay: Positive allosteric modulation at human M2 mAChR expressed in Flp-In-CHO cells at 10 uM incubated for 5 mins by […]; type: cell-based
T1 sequence (whole entry): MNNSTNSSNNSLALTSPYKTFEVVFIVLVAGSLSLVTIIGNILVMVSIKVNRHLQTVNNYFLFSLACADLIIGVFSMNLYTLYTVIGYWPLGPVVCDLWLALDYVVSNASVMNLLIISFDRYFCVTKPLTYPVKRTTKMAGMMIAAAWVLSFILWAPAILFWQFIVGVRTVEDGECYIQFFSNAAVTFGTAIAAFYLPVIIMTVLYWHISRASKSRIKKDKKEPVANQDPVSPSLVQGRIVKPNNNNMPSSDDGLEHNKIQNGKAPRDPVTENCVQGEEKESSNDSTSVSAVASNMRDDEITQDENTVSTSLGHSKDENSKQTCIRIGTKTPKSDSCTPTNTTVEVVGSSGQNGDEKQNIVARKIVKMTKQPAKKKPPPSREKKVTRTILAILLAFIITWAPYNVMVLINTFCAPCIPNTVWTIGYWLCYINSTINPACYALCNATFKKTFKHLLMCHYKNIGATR
Method in brief: (§1)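 FlpInCHO cells stably expressing human M1–M5 mAChRs, serum-deprived in HBSS 4 h at 37 °C, then ACh (10 nM–10 μM) with or without modulator at 10 μM for 5 min at 37 °C. Cells lysed and frozen overnight. pERK1/2 measured by AlphaScreen SureFire Ultra, as % of response to 10% FBS.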

[2] = biological target: T2, Muscarinic acetylcholine receptor M4 (Homo sapiens) (UniProt P08173); assay: Positive allosteric modulation at Rluc-tagged human M4 mAChR expressed in Flp-In-CHO cells co-expressing eYFP-tagged beta-arrestin 2 assessed as efficacy of ACh-mediated beta-arrestin 2 recruitment (log tau B) incubated for 5 mins by luminometry; type: cell-based; settings: filed as positive allosteric modulator
T2 sequence (whole entry): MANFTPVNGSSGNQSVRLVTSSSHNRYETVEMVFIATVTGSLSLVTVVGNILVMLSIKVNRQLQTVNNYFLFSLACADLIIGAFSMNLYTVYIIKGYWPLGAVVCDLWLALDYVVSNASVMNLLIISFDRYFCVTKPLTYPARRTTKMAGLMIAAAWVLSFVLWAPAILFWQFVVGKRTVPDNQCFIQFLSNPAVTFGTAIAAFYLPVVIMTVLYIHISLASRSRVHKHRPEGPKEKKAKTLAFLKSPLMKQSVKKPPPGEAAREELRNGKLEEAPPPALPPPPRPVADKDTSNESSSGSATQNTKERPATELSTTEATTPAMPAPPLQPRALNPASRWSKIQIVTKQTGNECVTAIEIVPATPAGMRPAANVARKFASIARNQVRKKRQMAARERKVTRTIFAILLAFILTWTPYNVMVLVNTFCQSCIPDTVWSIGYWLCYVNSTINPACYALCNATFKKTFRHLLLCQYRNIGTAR
Method in brief: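 FlpInCHO cells co-transfected with human M4-Rluc8 (20 ng/well) and β-arrestin-2-eYFP (80 ng/well) using PEI, assayed after 48 h. Coelenterazine h (5 μM) preincubated 5 min, then ACh plus modulator ranges for 5 min at 37 °C; BRET at 475/535 nm. Fit to simplified operational model with slope 1 and KB fixed from binding. 4–5 experiments in duplicate.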

[3] = biological target: Muscarinic acetylcholine receptor M3 (Homo sapiens) (UniProt P20309); assay: Positive allosteric modulation at human M3 mAChR expressed in Flp-In-CHO cells at 10 uM incubated for 5 mins by […]; type: cell-based; method in brief: as §1
Sequence of Muscarinic acetylcholine receptor M3 (Homo sapiens) (P20309 whole entry, looked up): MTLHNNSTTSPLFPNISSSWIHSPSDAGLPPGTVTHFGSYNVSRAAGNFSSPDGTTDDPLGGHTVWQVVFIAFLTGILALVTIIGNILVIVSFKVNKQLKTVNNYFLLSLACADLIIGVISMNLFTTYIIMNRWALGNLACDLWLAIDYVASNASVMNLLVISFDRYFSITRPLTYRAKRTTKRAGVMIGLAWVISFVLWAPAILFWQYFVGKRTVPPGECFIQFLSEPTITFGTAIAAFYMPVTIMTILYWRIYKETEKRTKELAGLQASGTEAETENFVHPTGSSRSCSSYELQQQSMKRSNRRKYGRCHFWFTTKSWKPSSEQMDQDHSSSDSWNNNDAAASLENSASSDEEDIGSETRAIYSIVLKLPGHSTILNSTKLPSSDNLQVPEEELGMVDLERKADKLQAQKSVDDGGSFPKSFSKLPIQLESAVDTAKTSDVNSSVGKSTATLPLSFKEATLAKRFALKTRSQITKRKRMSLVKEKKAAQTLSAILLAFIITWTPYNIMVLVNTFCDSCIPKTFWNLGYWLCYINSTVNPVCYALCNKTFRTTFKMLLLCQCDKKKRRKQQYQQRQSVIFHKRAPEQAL

[4] = Drug concentration in plasma of naive C57BL/6J mouse at 10 mg/kg, ip measured after 90 mins; type: ADME, organism-based
Method in brief: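 Male C57Bl/6J mice, naïve, 10–12 weeks old, dosed i.p. at 10 mg/kg in 10% DMSO, 1.1% Tween 80, 21.8 mM Tris. Blood by cardiac puncture under anaesthesia at 20 or 90 min (n = 2–3 per time point). Brain concentration corrected for compound in brain vasculature. Mean nM ± SEM reported; Kp = Cbrain/Cplasma, reported as a range.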

[5] = biological target: T2, Muscarinic acetylcholine receptor M4 (Homo sapiens); assay: Positive allosteric modulation at human M4 mAChR expressed in Flp-In-CHO cells assessed as increase in ERK1/2 phosphorylation at 10 uM incubated for 5 mins […]; type: cell-based; settings: filed as positive allosteric modulator; method in brief: as §1
[6] = biological target: T2, Muscarinic acetylcholine receptor M4 (Homo sapiens); assay: Positive allosteric modulation at human M4 mAChR expressed in Flp-In-CHO cells co-expressing CAMYEL biosensor assessed as change in ACh-mediated response incubated for 5 mins by BRET assay; type: cell-based; settings: filed as positive allosteric modulator
Method in brief: (§2)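 FlpInCHO cells stably expressing human M4 mAChR, transiently transfected with CAMYEL cAMP BRET biosensor (60 ng/well, PEI), assayed 48 h later in HBSS pH 7.4. Full ACh concentration-response curve alone or with modulator at 1 or 10 μM, co-added with coelenterazine h (5 μM), 5 min, 37 °C. Three-parameter logistic fit; ACh curve values subtracted from ACh+modulator values. Δbaseline and ΔEmax given as % of maximal ACh response without modulator. 4 experiments in duplicate, SEM pooled.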

[7] = biological target: T3, Muscarinic acetylcholine receptor M1 (Homo sapiens) (UniProt P11229); assay: Positive allosteric modulation at human M1 mAChR expressed in Flp-In-CHO cells at 10 uM incubated for 5 mins by AlphaScreen SureFire Ultra pERK1/2 assay
T3 sequence (whole entry): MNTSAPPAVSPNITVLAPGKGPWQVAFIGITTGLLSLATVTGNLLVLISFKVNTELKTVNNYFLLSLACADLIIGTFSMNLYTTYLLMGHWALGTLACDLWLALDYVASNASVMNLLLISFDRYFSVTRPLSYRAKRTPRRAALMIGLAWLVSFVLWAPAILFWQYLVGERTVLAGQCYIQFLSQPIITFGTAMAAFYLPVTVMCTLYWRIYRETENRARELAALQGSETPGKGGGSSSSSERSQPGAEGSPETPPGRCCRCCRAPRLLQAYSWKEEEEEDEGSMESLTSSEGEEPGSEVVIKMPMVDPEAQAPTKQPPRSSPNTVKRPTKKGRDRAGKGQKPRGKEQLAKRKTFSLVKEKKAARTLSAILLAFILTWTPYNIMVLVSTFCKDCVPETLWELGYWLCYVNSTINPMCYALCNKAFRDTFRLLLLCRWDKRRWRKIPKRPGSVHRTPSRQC

[8] = biological target: T2, Muscarinic acetylcholine receptor M4 (Homo sapiens); assay: Positive allosteric modulation at human M4 mAChR expressed in Flp-In-CHO cells co-expressing CAMYEL biosensor assessed as change in maximum ACh-mediated response at 10 uM incubated for 5 mins by BRET assay relative to control; type: cell-based; method in brief: as §2
[9] = filed as positive allosteric modulator

Row | Activity [1, 9] | log(activity) [2] | Activity [3] | concentration at 1.5 h [4] [nM] | Activity [5] | deltapEC50 [6] | Activity [7] | Emax [8, 9] [%] | Activity [1] | Emax [8] [%] | Compound
1 | Active | 0.99 | inactive | 14 | Active | 1.48 | inactive | 44.7 |  |  | Cc1ccc(-c2cnn(CC3CCCC3)c2)c(-c2ccc3c(c2)C(=O)N(C)C3)n1
2 |  | 0.39 | inactive | 657 | Active | 1.27 | inactive |  | inactive | 5.6 | Cc1ccc(-c2cnn(CC3CCCC3)c2)c(-c2ccc(N)c([N+](=O)[O-])c2)n1
3 |  | 0.31 | inactive | 159 | Active | 0.76 | inactive | 129 | inactive |  | Cc1ccc(-c2cnn(CC3CCCC3)c2)c(-c2ccc(F)c(F)c2)n1
